Laboratory results as given in ChEMBL document CHEMBL1122340, “11,12-secoprostaglandins. 6. Interphenylene analogues of acylhydroxyalkanoic acids and related compounds as renal vasodilators” (1983).

How the values were obtained:
Canis familiaris [1] = test: Percentage change in renal resistance in anesthetized dogs; type: functional, Canis lupus familiaris
How it was run: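 Anesthetized dogs, femoral artery and vein catheterized for BP and iv injection; at least 30 min recovery after surgery. Mean renal blood flow and mean arterial BP sampled at 1-min intervals over a 30-min control period, then 500 µg/kg given iv bolus in aqueous solution as Na salt, monitored 30 min more. Renal resistance = mean BP / mean RBF. Two dogs per compound; saline placebo in three dogs.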

Canis familiaris [2] = test: Mean heart rate in conscious dog at 0-1 hr after 5 mg/kg (po) compound administration; type: functional, Canis lupus familiaris
How it was run: (§1)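 Conscious dogs, 3 per group. Dose 5 mg/kg given orally in a gelatin capsule; lactose capsule as placebo. Renal blood flow (flow meters), arterial pressure (transducer) and heart rate recorded digitally every 2 min through a 30-min predrug control period and 5 h postdose. Readings averaged for the control period and for each posttreatment hour; means ± SE.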

Canis familiaris [3] = test: Mean heart rate in conscious dog at 1-2 hr after 5 mg/kg (po) compound administration; type: functional, Canis lupus familiaris; how it was run: as §1
Canis familiaris [4] = test: Mean heart rate in conscious dog at 2-3 hr after 5 mg/kg (po) compound administration; type: functional, Canis lupus familiaris; how it was run: as §1
Canis familiaris [5] = test: Mean heart rate in conscious dog at 3-4 h after 5 mg/kg (po) compound administration; type: functional, Canis lupus familiaris; how it was run: as §1
Canis familiaris [6] = test: Mean heart rate in conscious dog at 4-5 hr after 5 mg/kg (po) compound administration; type: functional, Canis lupus familiaris; how it was run: as §1
Canis familiaris [7] = test: Mean renal blood (RBF) flow in conscious dog at 0-1 hr after 5 mg/kg (po); type: functional, Canis lupus familiaris, Kidney; how it was run: as §1
Canis familiaris [8] = test: Mean renal blood flow (RBF) in conscious dog at 1-2h after 5 mg/kg (po); type: functional, Canis lupus familiaris, Kidney; how it was run: as §1
Canis familiaris [9] = test: Mean renal blood flow (RBF) in conscious dog at 4-5 hr after 5 mg/kg (po); type: functional, Canis lupus familiaris, Kidney; how it was run: as §1
Canis familiaris [10] = test: Mean renal blood flow (RBF) in conscious dog at 2-3 hr after 5 mg/kg (po); type: functional, Canis lupus familiaris, Kidney; how it was run: as §1
Canis familiaris [11] = test: Mean renal blood flow in (RBF) conscious dog at 3-4 hr after 5 mg/kg (po); type: functional, Canis lupus familiaris, Kidney; how it was run: as §1
Canis familiaris [12] = test: Mean arterial blood pressure in conscious dog at 0-1 hr after 5 mg/kg (po) compound administration; type: functional, Canis lupus familiaris; how it was run: as §1
Canis familiaris [13] = test: Mean arterial blood pressure in conscious dog at 1-2 hr after 5 mg/kg (po) compound administration; type: functional, Canis lupus familiaris; how it was run: as §1
Canis familiaris [14] = test: Mean arterial blood pressure in conscious dog at 2-3 h after 5 mg/kg (po) compound administration; type: functional, Canis lupus familiaris; how it was run: as §1
Canis familiaris [15] = test: Mean arterial blood pressure in conscious dog at 3-4 h after 5 mg/kg (po) compound administration; type: functional, Canis lupus familiaris; how it was run: as §1
Canis familiaris [16] = test: Mean arterial blood pressure in conscious dog at 4-5 h after 5 mg/kg (po) compound administration; type: functional, Canis lupus familiaris; how it was run: as §1

CCCCCC(O)CCCC(CCCc1cccc(C(=O)O)c1)C(C)=O (stereo unspecified)
Change (Canis familiaris [1]): -20%

CCCCCC(O)CCCN(CCCc1ccc(C(=O)O)cc1)S(C)(=O)=O (stereo unspecified)
Change (Canis familiaris [1]): 5%

CCCCCC(O)CCCC(CCCc1ccc(C(=O)O)cc1)C(C)=O (stereo unspecified)
HR (Canis familiaris [2]): 74 beats min-1
HR (Canis familiaris [3]): 73 beats min-1
HR (Canis familiaris [4]): 74 beats min-1
HR (Canis familiaris [5]): 64 beats min-1
HR (Canis familiaris [6]): 68 beats min-1
RBF (Canis familiaris [7]): 137 mL/min
RBF (Canis familiaris [8]): 194 mL/min
RBF (Canis familiaris [9]): 124 mL/min
RBF (Canis familiaris [10]): 173 mL/min
RBF (Canis familiaris [11]): 139 mL/min
MABP (Canis familiaris [12]): 116 mmHg
MABP (Canis familiaris [13]): 106 mmHg
MABP (Canis familiaris [14]): 97 mmHg
MABP (Canis familiaris [15]): 95 mmHg
Change (Canis familiaris [1]): -47%
MABP (Canis familiaris [16]): 106 mmHg

CCCCCC(O)CCCC(Cc1ccc(CCC(=O)O)cc1)C(C)=O (stereo unspecified)
Change (Canis familiaris [1]): 13%

CC(=O)C(CCCc1ccc(C(=O)O)cc1)CCCC1(O)CCCCC1 (stereo unspecified)
Change (Canis familiaris [1]): -42%

CS(=O)(=O)N(CCCc1ccc(C(=O)O)cc1)CCCC1(O)CCCCC1
Change (Canis familiaris [1]): -7%

CS(=O)(=O)N(CC#CC1(O)CCCCC1)CCCc1ccc(C(=O)O)cc1
Change (Canis familiaris [1]): -10%

CCCCCC(O)CCCC(CCCc1ccc(C(=O)O)cc1)C(C)O (stereo unspecified)
Change (Canis familiaris [1]): -19%

CCCCCC(O)CCCC(CCCCc1ccccc1C(=O)O)C(C)=O (stereo unspecified)
Change (Canis familiaris [1]): 19%

CCCOCC(O)CCCC(CCCc1ccc(C(=O)O)cc1)C(C)=O (stereo unspecified)
Change (Canis familiaris [1]): -43%

CCCCCC(O)CCCC(CCCCc1ccc(C(=O)O)cc1)C(C)=O (stereo unspecified)
Change (Canis familiaris [1]): 18%
